The campaign covered roughly 360,000 compounds. About 890 (0.25%) were called active.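 The calls were made as follows: active = inhibition at 20 µM, scaled per plate between control wells, above about 37% (limit read from the data); inactive = the rest.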 The full list was thinned out, with actives kept by preference.
target: Tyrosine-protein phosphatase non-receptor type 5 (Homo sapiens) (UniProt P54829); assay: inhibition of human PTPN5 enzyme activity – biochemical, fluorescence intensity, uHTS, primary screen (AID 588621); details: recombinant STEP, OMFP fluorogenic substrate, at 20 µM, stronger effect = higher value;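 also: 0% = DMSO with enzyme and substrate and 100% = substrate only without enzyme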
Sequence (P54829 whole entry, looked up): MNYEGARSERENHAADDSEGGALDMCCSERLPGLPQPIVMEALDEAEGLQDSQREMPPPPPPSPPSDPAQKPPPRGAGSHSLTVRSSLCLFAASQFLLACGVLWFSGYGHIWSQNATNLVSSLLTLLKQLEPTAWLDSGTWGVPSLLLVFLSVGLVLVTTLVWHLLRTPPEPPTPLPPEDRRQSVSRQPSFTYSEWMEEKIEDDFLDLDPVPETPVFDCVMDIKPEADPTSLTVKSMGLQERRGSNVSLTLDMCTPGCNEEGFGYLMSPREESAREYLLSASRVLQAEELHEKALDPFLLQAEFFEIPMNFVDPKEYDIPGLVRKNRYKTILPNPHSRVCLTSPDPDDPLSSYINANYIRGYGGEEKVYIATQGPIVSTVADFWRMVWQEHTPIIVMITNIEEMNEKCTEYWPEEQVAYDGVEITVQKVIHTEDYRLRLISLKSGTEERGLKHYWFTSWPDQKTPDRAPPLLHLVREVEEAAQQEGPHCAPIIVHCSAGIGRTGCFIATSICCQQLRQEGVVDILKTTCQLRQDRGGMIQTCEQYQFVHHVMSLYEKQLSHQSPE
Procedure, shortened: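 Material: STEP (striatal-enriched tyrosine phosphatase) enzyme, cell-free; Compound dosing: 20 µM single dose in 1% DMSO; Technique: fluorescence read at 480 nm ex / 540 nm em; Times: reaction 20 min, ambient temperature; Medium: 50 mM Bis-Tris pH 6.0 with 2.5 mM DTT and 0.005% Tween 20; Also added: OMFP at 25 µM.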

inhibition, active:
COCCN(C(=S)Nc1ccccc1OC)C1CCN(C(C)C)CC1 44.6%
OCCN1CCN(C(=S)c2ccc(-c3ccccc3)cc2)CC1 92.5%
Cc1ccc(S(=O)(=O)c2c[nH]c3ccc(Cl)cc3c2=O)cc1 37.4%
Cc1cc(C(=O)N2CCN(c3ccccn3)CC2)c(C)o1 39.4%
Cc1cccc(-n2c(N)c(C(=O)N3CCN(C)CC3)sc2=S)c1 90.4%
COc1ccc2[nH]c(=O)c(-c3noc(-c4ccc(F)cc4)n3)cc2c1 95.7%
CN(C(=O)COC(=O)c1cc(-c2ccco2)nc2ccccc12)C1CCS(=O)(=O)C1 (centres undefined) 64.5%
O=C(N/N=C/c1coc2ccccc2c1=O)c1cc2ccccc2o1 43.4%
Cc1ccc(-c2nnc(-c3ccc(NC(=O)c4cccs4)cc3)o2)cc1 54.4%

inhibition, inactive:
Cc1cc(OC(=O)c2ccccc2)c([N+](=O)[O-])c(=O)[nH]1 -3.5%
CC(=O)c1nc(N2C(=O)C3CC=C(C)CC3C2=O)sc1C (centres undefined) -0.6%
Cc1ccccc1C#CC1=CC(=O)CC(C)(C)C1 0.4%
COc1ccc(C2=NOC(Cn3nc(C(=O)NCc4ccc5c(c4)OCO5)cc3-c3ccccc3)C2)cc1 (centres undefined) 0.9%
CCc1c(Nc2ccccc2Cl)nc(N)[nH]c1=O -2.5%
Cc1ccccc1CC1(CO)CCCN(Cc2ccc3c(c2)OCCO3)C1 (centres undefined) -4%
CC(C)C1CC2=C(C(=O)OC(C)(C)O2)C(c2ccc(F)cc2)O1 (centres undefined) 0%
N#Cc1c(-c2ccccc2)nc(SCc2cccc(C(F)(F)F)c2)[nH]c1=O 2.7%
CCOc1ccc(N(CC(=O)NCC2CCCO2)S(=O)(=O)c2ccc(C)cc2)cc1 (centres undefined) 0.9%
COc1cc(/C=N/NC(=O)c2cccnc2)ccc1OC(=O)c1cccc(Br)c1 1.7%
CC(C)(C)OC(=O)NCCCCCC(=O)N/N=C/c1coc2ccccc2c1=O -1.9%
Cc1nc2ccc(NC(=S)N3CCC(C)CC3)cc2nc1C 2.1%
COc1ccc(NC(=O)COc2ccc(C(=O)OCC(=O)N(C)C3CCS(=O)(=O)C3)cc2OC)cc1 (centres undefined) -4.8%
COc1ccc(C2COC(=O)C2=N)c(NC(=O)c2ccccc2)c1 (centres undefined) 1.3%
COc1ccc2oc(=N)c(C(=O)Nc3ccc(Br)cc3)cc2c1 -1.8%
COc1ccc(/C=N/NC(=O)C(C)N(c2ccc(OC)cc2)S(C)(=O)=O)cc1 (centres undefined) 2.2%
CCc1ccc(C2C(C#N)=C(N)N(N3CCOCC3)C3=C2C(=O)CC(C)(C)C3)s1 (centres undefined) -1.9%
O=C(NCc1ccccc1)C(c1cccnc1)N(C(=O)c1csnn1)c1ccc(F)cc1 (centres undefined) 2.3%
CC(C)(C)c1ccc(SCCc2ccncc2)cc1 0%
CCNC(=S)N1CCN(c2ncccn2)CC1 -5.9%
O=C(COC(=O)COc1cccc(F)c1)NCC1CCCCC1 -3.8%
Cc1ccc(S(=O)(=O)NN=C2CC(C)(C)CC(=O)C2(C)C)cc1 -2.2%
CCOC(=O)C1=C(O)/C(=C/c2ccc(OCC(=O)Nc3ccc(C)cc3)cc2)N=C1C 14.9%
COC(=O)Cn1cnc2scc(-c3ccc(C)c(C)c3)c2c1=O 1.3%
COc1ccc(CN2CCCC(CNC(=O)c3ccc(F)cc3)C2)cc1OC (centres undefined) 0.7%
Cc1ccc(-n2c(SCC(=O)NCc3ccc4c(c3)OCO4)nnc2-c2cccnc2)c(C)c1 -2.7%
CCOC(=O)C1CCN(c2c(Nc3cc(C)cc(C)c3)c(=O)c2=O)CC1 -2.8%
COc1ccc(CCN2CC(C(=O)NCCN3CCNC3=O)CCC2=O)cc1 (centres undefined) -4.2%
O=C(Nc1ccc(N2CCN(C(=O)C3CC3)CC2)cc1)c1cccs1 -1.5%
CC(C)NS(=O)(=O)c1ccc(OCC(=O)NC2CCCCCC2)cc1 -0.6%
CCCCc1nccn1CCn1ccnc1CCCC 1.5%
CCN(C(=O)COc1ccc(C(=O)c2ccccc2)cc1)c1ccccc1 -1.7%
O=C(NCc1ccco1)C1CCCN(S(=O)(=O)c2cnc[nH]2)C1 (centres undefined) -0.7%
Cn1c(Cc2csc(N)n2)nnc1SC/C=C/c1ccccc1 -1.7%
Nc1cc(=O)c2[nH]cnc2[nH]1 -4.7%
CCOc1cc(CO)ccc1OCC(=O)N1CCCCC1 -1.4%
CCCn1c(C2CCCN2c2nc(-c3ccc(C)cc3)cs2)nc2cc(Cl)c(N3CCCCC3)cc21 (centres undefined) 3.4%
O=C(OCC(=O)N1CCN(C(=O)c2ccco2)CC1)c1ccccc1Cc1ccccc1 -3.5%
CCc1cc(-c2nnn(CCC3COCCO3)c2CC)ccc1-c1cn(Cc2ccc3ccccc3c2)nn1 (centres undefined) 2.9%
CCc1ccccc1N(CC(=O)NCCSCc1ccco1)S(C)(=O)=O -1.4%
CCCC1C(=O)N2C(N(C)C)=Nc3ccc(C)cc3N2C1=O (centres undefined) -0.2%
N#Cc1ccccc1-n1c(N)c(C(=O)N2CCCC2)sc1=S 7.5%
S=C(NCCCc1ccccc1)Nc1ccc(Br)cc1 1.3%
O=C(CSc1nnc(COc2ccc(Cl)cc2)n1Cc1ccco1)N1CCNC1=O -4.2%
COc1ccc(NS(=O)(=O)c2cccc3nsnc23)cc1Cl -1.2%
C=CCn1c(=S)[nH]c2scc(-c3ccco3)c2c1=O 13.1%
COc1ccc(/C=N/NC(=O)Cn2cc(C(F)(F)F)ccc2=O)cc1 -2.6%
Cc1c(/C=N\NC(=O)c2cc3ccccc3o2)c2ccccc2n1C -0.5%
CCOCCCNc1c(CC)c(C)c(C#N)c2nc3ccccc3n12 -1%
O=C1CCC(C(=O)Nc2ccc(OC(F)F)cc2)N1 (centres undefined) 1.3%
CCOc1ccc(C(CC(=O)O)n2cnnn2)cc1OC (centres undefined) -2.9%
O=C1C(=O)N(CCN2CCOCC2)C(c2ccccn2)/C1=C(/O)c1ccc(Cl)cc1 (centres undefined) -3.3%
O=S(=O)(c1ccc(-c2ccno2)s1)N1CCCCC1 -0.2%
CN(C(=O)COC(=O)Cc1ccccc1[N+](=O)[O-])C1CCS(=O)(=O)C1 (centres undefined) -3.3%
Cc1c(NC(=O)C(=O)N/N=C/c2cccs2)c(=O)n(-c2ccccc2)n1C 3.9%

— PubChem BioAssay AID588621 (Sanford-Burnham Center for Chemical Genomics, 2011)
